Assay results as given in ChEMBL document CHEMBL1133463, “Novel mutual prodrug of retinoic and butyric acids with enhanced anticancer activity” (J Med Chem, 2000).
Where “and” joins values, the source holds several entries; their conditions need not be identical. Equal entries are not always repeated.

What was measured:
[1] = test system: HL-60; experiment: Differentiation activity was determined by evaluation of NBT reduction activity of HL-60 cells, % of NBT positive cells determined; assay type: functional, Homo sapiens
Summary of the method: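 HL-60 grown 2 days with or without compound at 0.25 μM. Cultures then given 0.1% NBT, stimulated with 0.4 μM PMA and incubated 30 min at 37 °C. At least 200 cells scored microscopically. % NBT-positive cells taken as stained/total, minus the untreated-culture value. Three independent experiments.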

[2] = test system: 3LLD122; experiment: Concentration required to inhibit the colony formation of lung carcinoma (3LLD122) cell lines by 50%; assay type: functional, cell-based; conditions: Mus musculus
Summary of the method: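 Murine 3LLD122 (highly metastatic 3LL subclone) grown in RPMI with 10% FCS and 2 mM glutamine at 37 °C, 5% CO2. Compounds added to the upper layer of a semisolid agar bilayer. Aggregates of >20 cells scored as colonies after 7 days by inverted microscope. Drugs in DMSO at 1:1000 dilution (final DMSO ≤0.1%).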

[3] = test system: HL-60; experiment: In vitro for the differentiation induction activity determined in the human myeloid leukemic cell line HL-60; assay type: functional; conditions: read-out: ED50 (the source's name)
Summary of the method: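 HL-60 treated 4 days. NBT reduction measured with 0.1% NBT plus 0.4 μM PMA for 30 min at 37 °C, scoring ≥200 cells, with the untreated background subtracted. ED50 is the concentration giving half-maximal NBT reduction, obtained by linear regression and averaged over three independent experiments.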

[4] = test system: MIA PaCa-2; experiment: Concentration required to inhibit the colony formation of pancreatic human (PACA) cell lines by 50%; assay type: functional, cell-based
Summary of the method: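 PaCa2 single-cell suspensions plated at 400 cells per 60-mm dish. Drug exposure began 24 h after plating. Colonies formed over 7-12 days, then were MeOH-fixed, Giemsa-stained, counted and compared with untreated control. Triplicate assays. Drugs in DMSO, final ≤0.1%.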

Compound | NBT positive cells [1] | IC50 [2] | EC50 [3] | IC50 [4]
CC1=C(/C=C/C(C)=C/C=C/C(C)=C/C(=O)OCOC(=O)C(C)C)C(C)(C)CCC1 | 48% and 54% and 49% | – | – | –
CC1=C(/C=C/C(C)=C/C=C/C(C)=C/C(=O)OCOC(=O)C(C)(C)C)C(C)(C)CCC1 | 13% and 21% and 17% | – | – | –
CCC(=O)OCOC(=O)/C=C(C)/C=C/C=C(C)/C=C/C1=C(C)CCCC1(C)C | 60% and 56% and 57% | – | – | –
CCCC(=O)OCOC(=O)/C=C(C)/C=C/C=C(C)/C=C/C1=C(C)CCCC1(C)C | 72% and 74% and 78% | 4.5 µM | 0.031 µM | 4 µM
CCCC(=O)OCOC(=O)C(C)(C)C [AN-9] | – | 35 µM | – | 30 µM
CCCC(=O)O [BUTYRIC ACID] | – | > 1000 µM | 285 µM | 250 µM
CC1=C(/C=C/C(C)=C/C=C/C(C)=C/C(=O)O)C(C)(C)CCC1 [TRETINOIN] | 21% and 30% and 22% | 33 µM | 1.25 µM | 9.5 µM
